The record followed here is ChEMBL document CHEMBL1137359, “Potent and orally bioavailable 8-bicyclo[2.2.2]octylxanthines as adenosine A1 receptor antagonists” (J Med Chem, 2006).

Each structure is given as a SMILES string. pKi: −log10 of the molar value. ≈ marks a conversion by molar mass, not a printed value.

Series [1] deals with T1, Adenosine receptor A2b (Homo sapiens) (UniProt P29275).
T1 sequence (whole entry): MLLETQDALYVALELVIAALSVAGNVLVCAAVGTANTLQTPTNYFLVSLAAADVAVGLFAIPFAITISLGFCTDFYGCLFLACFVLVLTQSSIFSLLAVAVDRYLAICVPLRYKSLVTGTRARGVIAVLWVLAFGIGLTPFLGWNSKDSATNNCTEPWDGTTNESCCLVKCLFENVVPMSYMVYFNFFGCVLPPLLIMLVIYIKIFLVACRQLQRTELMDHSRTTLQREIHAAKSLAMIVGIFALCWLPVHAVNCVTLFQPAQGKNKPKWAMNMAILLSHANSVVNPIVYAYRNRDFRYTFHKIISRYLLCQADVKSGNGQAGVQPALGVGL
Nature of the series: Displacement of [125I]3-(4-aminobenzyl)-8-phenyloxyacetate-1-propyl-xanthine from human adenosine A2B receptor expressed in HEK cells relative to control. Further details: concentration or dose not given beside the values. To be noted: HEK293. It counts as cell-based. The method in brief: (§1)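 Single-point screen at 1 µM antagonist, run in duplicate, on transfected-cell membranes: CHO-K1 (hA1), HEK (hA2A, hA2B, hA3). 2 h at room temperature in 50 mM HEPES pH 7.4, 1 mM EDTA, 5 mM MgCl2, 1 U/mL adenosine deaminase; 5% DMSO except hA3. Nonspecific binding with 50 µM XAC, or 10 µM BW-1433 for hA3. Result is % radioligand bound relative to control.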
For orientation: Displacement assays read how much labelled ligand stays bound in the presence of the test substance.

Series [2] addresses T2, Adenosine receptor A3 (Homo sapiens) (UniProt P0DMS8).
T2 sequence (whole entry): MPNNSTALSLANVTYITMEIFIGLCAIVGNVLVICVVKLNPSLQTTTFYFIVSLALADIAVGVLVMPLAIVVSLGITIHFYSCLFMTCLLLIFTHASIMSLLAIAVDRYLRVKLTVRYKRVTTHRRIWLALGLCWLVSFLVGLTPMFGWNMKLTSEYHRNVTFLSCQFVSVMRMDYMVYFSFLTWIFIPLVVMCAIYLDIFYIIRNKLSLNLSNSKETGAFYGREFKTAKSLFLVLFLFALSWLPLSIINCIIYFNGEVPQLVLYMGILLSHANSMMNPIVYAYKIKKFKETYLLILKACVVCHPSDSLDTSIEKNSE
The series is described as follows: Displacement of [125I]ABA from human adenosine A3 receptor expressed in HEK cells relative to control. It counts as cell-based. Particulars: HEK293. On the set-up: concentration or dose not given beside the values. The method in brief: as §1

The nature of series [3]: Solubility in 5% dextrose in water. It counts as physicochemical. An outline of the steps: (§2)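 Solubility of each compound measured in sterile water for injection, 0.9% saline, 5% dextrose in water, ethanol and octanol; values in mg/mL from duplicate determinations per solvent, individual values varying <5%.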
Series [4] is described as follows: Solubility in octanol. In kind it is physicochemical. The method in brief: as §2
The nature of series [5]: Solubility in 0.9% saline. In kind it is physicochemical. The method in brief: as §2
The nature of series [6]: Half life in Sprague-Dawley rat at 2 mg, po. It counts as ADME, organism-based. To be noted: in vivo. An outline of the steps:
(§3)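 Pharmacokinetics after one oral dose in male Sprague-Dawley rats (1 mg/kg, or 2 mg dose), beagle dogs and cynomolgus monkeys (1 mg/kg). Bioavailability, half-life, clearance and volume of distribution reported as mean ± variation.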

Series [7] in a line: Oral bioavailability in Sprague-Dawley rat at 2 mg, po. In kind it is ADME, organism-based. Particulars: in vivo. An outline of the steps:
as §3

The target of series [8] is Adenosine receptor A2a (Homo sapiens, UniProt P29274). The series is described as follows: Displacement of [125I]ZM-241385 from human adenosine A2A receptor expressed in HEK cells. It counts as cell-based, HEK293. The method in brief:
(§4)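 Membranes from stably transfected CHO-K1 (hA1) or HEK (hA2A, hA2B, hA3) cells, 2 h at room temperature in 50 mM HEPES pH 7.4, 1 mM EDTA, 5 mM MgCl2, 1 U/mL adenosine deaminase. 5% DMSO final except hA3. Full curves 10^-11–10^-5 M, seven concentrations, four determinations each. Filtration, γ-counting, Ki derived.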

Series [9] is described as follows: Clearance in Sprague-Dawley rat at 2 mg, po. In kind it is ADME, organism-based. To be noted: in vivo. The method in brief: as §3
Series [10] is described as follows: Aqueous solubility of the compound. It counts as physicochemical. To be noted: water. An outline of the steps:
as §2

The nature of series [11]: Solubility in ethanol. In kind it is physicochemical. An outline of the steps: as §2
For series [12], the system named is Rattus norvegicus. Nature of the series: Volume of distribution in Sprague-Dawley rat at 2 mg, po. In kind it is ADME, organism-based. Particulars: in vivo. The method in brief: as §3
For series [13], the target named is Adenosine receptors; A1 & A2a (Homo sapiens) (UniProt P30542+P29274). The series is described as follows: Selectivity for human adenosine A1 receptor over human adenosine A2A receptor. In kind it is protein assay.
Series [14] deals with T3, Adenosine receptor A1 (Rattus norvegicus, UniProt P25099).
T3 sequence (P25099 whole entry): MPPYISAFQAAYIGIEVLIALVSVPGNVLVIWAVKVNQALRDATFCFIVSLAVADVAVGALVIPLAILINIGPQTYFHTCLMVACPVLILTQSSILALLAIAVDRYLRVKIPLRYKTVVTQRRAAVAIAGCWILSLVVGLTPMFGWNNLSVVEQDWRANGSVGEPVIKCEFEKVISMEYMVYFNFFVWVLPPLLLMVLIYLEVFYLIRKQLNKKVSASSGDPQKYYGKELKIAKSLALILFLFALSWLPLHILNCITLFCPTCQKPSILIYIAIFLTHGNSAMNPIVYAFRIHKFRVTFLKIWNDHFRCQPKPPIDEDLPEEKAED
The series is described as follows: Displacement of [3H]CPX from rat brain cortex adenosine A1 receptor. An outline of the steps: (§5)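 Crude membranes (10-20 µg protein) from rat brain cortex (A1, 2 nM 3H-CPX) or striatum (A2A, 0.5-1.2 nM 3H-ZM241385) incubated 90 min at room temperature in 50 mM Tris-HCl pH 7.4 with 2 U/mL adenosine deaminase. Stopped with ice-cold buffer, then vacuum filtration and scintillation counting. Ki from concentration-response displacement.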

For series [15], the target named is T4, Adenosine receptor A1 (Homo sapiens, UniProt P30542).
T4 sequence (P30542 whole entry): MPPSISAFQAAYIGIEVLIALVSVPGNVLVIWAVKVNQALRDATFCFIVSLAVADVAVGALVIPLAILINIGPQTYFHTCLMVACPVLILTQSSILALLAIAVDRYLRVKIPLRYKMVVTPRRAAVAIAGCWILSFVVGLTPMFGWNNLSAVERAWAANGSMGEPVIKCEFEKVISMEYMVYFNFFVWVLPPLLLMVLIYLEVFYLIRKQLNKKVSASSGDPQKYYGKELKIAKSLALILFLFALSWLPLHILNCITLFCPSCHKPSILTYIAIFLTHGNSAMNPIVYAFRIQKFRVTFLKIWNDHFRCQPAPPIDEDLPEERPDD
The series is described as follows: Displacement of [125I]ABA from human adenosine A1 receptor expressed in CHOK1 cells. In kind it is cell-based, CHO-K1. The method in brief: as §4

The target in series [16] is Adenosine receptor A2a (Rattus norvegicus, UniProt P30543). The series is described as follows: Displacement of [3H]ZM-241385 from rat brain striatum adenosine A2A receptor. The method in brief:
as §5

Sequence of Adenosine receptor A2a (Rattus norvegicus, UniProt P30543) (P30543 whole entry): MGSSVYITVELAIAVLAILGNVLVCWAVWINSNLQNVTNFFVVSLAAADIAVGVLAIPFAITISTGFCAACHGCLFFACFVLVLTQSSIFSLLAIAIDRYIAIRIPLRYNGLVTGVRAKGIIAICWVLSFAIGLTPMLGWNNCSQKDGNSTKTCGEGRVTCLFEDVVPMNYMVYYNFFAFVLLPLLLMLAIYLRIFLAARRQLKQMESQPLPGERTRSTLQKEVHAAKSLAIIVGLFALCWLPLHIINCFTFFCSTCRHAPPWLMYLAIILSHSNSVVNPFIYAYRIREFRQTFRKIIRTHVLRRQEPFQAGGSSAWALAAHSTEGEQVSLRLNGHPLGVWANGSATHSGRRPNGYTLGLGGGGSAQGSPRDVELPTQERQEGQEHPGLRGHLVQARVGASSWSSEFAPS
Sequence of Adenosine receptor A2a (Homo sapiens, UniProt P29274) (P29274 whole entry): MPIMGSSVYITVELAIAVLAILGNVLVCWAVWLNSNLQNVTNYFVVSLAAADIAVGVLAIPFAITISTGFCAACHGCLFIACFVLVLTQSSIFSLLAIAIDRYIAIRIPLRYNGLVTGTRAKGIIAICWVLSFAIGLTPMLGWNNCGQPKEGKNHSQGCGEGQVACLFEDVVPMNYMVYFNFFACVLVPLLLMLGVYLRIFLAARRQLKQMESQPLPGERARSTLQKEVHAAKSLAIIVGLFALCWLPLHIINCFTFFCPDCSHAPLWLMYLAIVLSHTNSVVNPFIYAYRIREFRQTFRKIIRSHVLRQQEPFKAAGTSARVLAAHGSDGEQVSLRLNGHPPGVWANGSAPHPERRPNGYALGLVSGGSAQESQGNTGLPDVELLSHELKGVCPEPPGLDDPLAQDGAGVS

In general, solubility refers to the concentration that dissolves in the medium under given conditions. One may read the half-life as how long it takes for the measured level to halve. By bioavailability is commonly meant dose-corrected exposure relative to a reference, in per cent. Broadly, the pKi is the negative decadic logarithm of the Ki, by convention in mol/L. For orientation: CL/F means the apparent clearance, not corrected for the fraction that reaches the circulation. As to `CCCn1c(=O)c2nc([C@]34CC[C@](C(=O)O)(CC3)CC4)[nH]c2n(CCC)c1=O`, the Activity is 48% in series [1] and 100% in series [2]. The solubility in series [3] worked out at 63 mg/mL (≈ 162 mM); in series [4], 60 mg/mL (≈ 154 mM); in [5], 29.8 mg/mL (≈ 76.7 mM); in series [10], 18.1 mg/mL (≈ 46.6 mM); in series [11] it was 51 mg/mL (≈ 131 mM). For the same molecule, the half-life in [6] was 2.14 h. Also, the bioavailability in series [7] came out at 97%. For the same molecule, the negative logarithm of the Ki (pKi) in series [8] is 5.97; in series [14], 8.11; in series [15], 7.48. This molecule also came in with an apparent clearance (CL/F) in [9] of 2.26 mL/min/kg. Also, in series [12], the Vdss stood at 0.57 L/kg. Further, the Ratio Ki in [13] amounted to 32.
For `CCCn1c(=O)c2nc([C@]34CC[C@](CC(=O)O)(CC3)CC4)[nH]c2n(CCC)c1=O`, the negative logarithm of the Ki (pKi) in series [16] was 5.05; in series [14] it was 7.65.
